Data taken from ChEMBL document CHEMBL4038313, “Expanding the Antiviral Spectrum of 3-Fluoro-2-(phosphonomethoxy)propyl Acyclic Nucleoside Phosphonates: Diamyl Aspartate Amidate Prodrugs” (J Med Chem, 2017).

What was measured:
[1] = system: Human immunodeficiency virus 1; assay: Antiviral activity against CXCR4-tropic HIV-1 NL4-3 infected in human TZM-bl cells assessed as inhibition of virus-induced cytopathic effect preincubated with cells for 30 mins followed by viral infection measured after 48 hrs in presence of p-24 HIV-1 Ag by luciferase reporter gene assay; type: functional, cell-based; conditions: Human immunodeficiency virus 1, NL4-3, TZM-bl
How it was run: (§1)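 TZM-bl cells, 1 × 10^4 per well in DMEM with 10% FBS and 10 mM […], incubated 30 min at 37 °C with compound. Then HIV-1 NL4.3 (X4) or BaL (R5) added at 100 pg p24 Ag per well. After 48 h, cells lysed with luciferase substrate. Tat-induced luminescence read after 10 min dark incubation as a measure of replication.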

[2] = system: Human immunodeficiency virus 1; assay: Antiviral activity against CCR5 tropic HIV1 BaL infected in human TZM-bl cells assessed as inhibition of virus-induced cytopathic effect preincubated with cells for 30 mins followed by viral infection measured after 48 hrs in presence of p-24 HIV-1 Ag by luciferase reporter gene assay; type: functional, cell-based; conditions: Human immunodeficiency virus 1, BaL; how it was run: as §1
[3] = Cytotoxicity against human TZM-bl cells assessed as cell viability by tetrazolium dye assay; type: cell-based
[4] = Selectivity index, ratio of CC50 for human TZM-bl cells to EC50 for CXCR4-tropic HIV-1 NL4-3 infected in human TZM-bl cells; type: toxicity, cell-based; conditions: read-out: Ratio CC50/EC50
[5] = Selectivity index, ratio of CC50 for human TZM-bl cells to EC50 for CCR5 tropic HIV1 BaL infected in human TZM-bl cells; type: toxicity, cell-based; conditions: read-out: Ratio CC50/EC50
[6] = system: Hepatitis B virus; assay: Antiviral activity against HBV ayw1 infected in human HepG2(2.2.15) cells assessed as reduction in viral replication by measuring extracellular viral DNA copy number after 6 days by real-time qPCR method; type: functional, cell-based; conditions: ayw1, HepG2 2.2.15, 144 h
How it was run: (§2)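 HepG2.2.15 cells (two copies of HBV ayw1 genome), 1.5 × 10^4/well in DMEM with 2% FBS and 380 μg/mL G418. After 16–24 h, compound added in triplicate, medium with compound renewed at day 3. Supernatant collected at day 6, Pronase-treated, and extracellular HBV DNA measured by TaqMan qPCR (precore/core) against an HBV DNA standard curve. EC50/EC90 derived; CC50 by MTS uptake.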

[7] = Cytotoxicity against human HepG2.2.15 cells assessed as cell viability by tetrazolium dye uptake assay; type: cell-based, HepG2 2.2.15
How it was run: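 HepG2.2.15 cells (two integrated copies of HBV ayw1 genome) were seeded at 1.5 × 10^4 cells/well in DMEM with 2% FBS, 380 μg/mL G418, glutamine, antibiotics and nonessential amino acids. After 16−24 h, medium with various compound concentrations was added in triplicate and renewed on day 3. After 6 days of treatment, viability was read by MTS uptake and CC50 was calculated.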

[8] = Selectivity index, ratio of CC50 for HepG2.2.15 cells to EC50 for HBV ayw1 infected in human HepG2(2.2.15) cells assessed as reduction in viral replication by measuring extracellular viral DNA copy; how it was run: as §2
[9] = system: Human betaherpesvirus 5; assay: Antiviral activity against Human cytomegalovirus AD169 infected in HEL cells assessed as inhibition of virus-induced cytopathic effect; type: functional, cell-based; conditions: Human betaherpesvirus 5, AD169, HEL
How it was run: (§3)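 HEL fibroblast monolayers inoculated with 100 CCID50 HCMV (AD-169, Davis) or 20 PFU VZV (TK+ Oka, TK− 07-1). Adsorbed 1–2 h, inoculum removed, then incubated with compound dilutions. HCMV cytopathicity or VZV plaques scored once untreated infected controls reached completion. EC50 is 50% reduction. SI is CC50/EC50, and the potency ratio is the ratio of EC50s.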

[10] = system: Human betaherpesvirus 5; assay: Antiviral activity against HCMV Davis strain infected in HEL cells assessed as inhibition of virus-induced cytopathic effect; type: functional, cell-based; conditions: Human betaherpesvirus 5, Davis; how it was run: as §3
[11] = system: Human alphaherpesvirus 3; assay: Antiviral activity against thymidine kinase expressing Varicella-Zoster virus Oka strain assessed as inhibition of plaque formation; type: functional; conditions: Human alphaherpesvirus 3, strain Oka vaccine; how it was run: as §3
[12] = system: Human alphaherpesvirus 3; assay: Antiviral activity against thymidine kinase deficient Varicella-Zoster virus 07-1 infected in HEL cells assessed as inhibition of plaque formation; type: functional, cell-based; conditions: Human alphaherpesvirus 3, 07-1, HEL; how it was run: as §3
[13] = Cytotoxic activity against HEL cells assessed as alteration of cell morphology after 3 days by microscopic method; type: cell-based; conditions: human
How it was run: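 HEL cells with compound; MCC is the lowest concentration giving microscopically detectable alteration of cell morphology.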

[14] = Stability of the compound in buffer of pH 1 at 2 mg after 6 hrs by 31P NMR spectroscopy; type: physicochemical; conditions: pH 1, 6 h
How it was run: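 2.0 mg compound in 0.2 mL acetone-d6 plus 0.3 mL pH 1 buffer (equal parts 0.2 M HCl and 0.2 M KCl). In situ 31P NMR (202 MHz) at 37 °C, spectra every 30 min over 14 h.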

[15] = Stability of the compound in phosphate buffer of pH 8 at 1 mg after 2 hrs by 31P NMR spectroscopy; type: physicochemical; conditions: pH 8, 2 h
How it was run: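 1 mg compound in 0.2 mL acetone-d6 plus 0.3 mL pH 8 buffer (0.1 M Na2HPO4 adjusted with 0.1 M HCl). In situ 31P NMR (202 MHz) at 37 °C, spectra every 30 min over 14 h.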

[16] = system: Human immunodeficiency virus 1; assay: Antiviral activity against CXCR4-tropic HIV-1 NL4-3 infected in human PHA-stimulated PBMC assessed as inhibition of viral replication by measuring reduction in p24 antigen production preincubated with cells for 30 mins followed by viral infection measured on day 10 post infection in presence of IL-2 by ELISA; type: functional; conditions: Human immunodeficiency virus 1, NL4-3
How it was run: (§4)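 PBMCs stimulated with 2 μg/mL PHA for 3 days at 37 °C, then 5 × 10^5 cells/ml preincubated 30 min at 37 °C with serial compound dilutions plus 2 ng/mL IL-2. Infected with 1500 pg/well HIV-1 BaL or 500 pg/well other isolates. IL-2 re-added on days 3 and 6. Supernatant p24 Ag measured by ELISA at day 10. EC50 is 50% inhibition of replication.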

[17] = system: Human immunodeficiency virus 1; assay: Antiviral activity against CCR5 tropic HIV1 BaL infected in human PHA-stimulated PBMC assessed as inhibition of viral replication by measuring reduction in p24 antigen production preincubated with cells for 30 mins followed by viral infection measured on day 10 post infection in presence of IL-2 by ELISA; type: functional; conditions: Human immunodeficiency virus 1, BaL; how it was run: as §4
[18] = Cytotoxicity against human PHA-stimulated PBMC assessed as cell viability by tetrazolium dye assay; type: cell-based
[19] = Selectivity index, ratio of CC50 for human PHA-stimulated PBMC to IC50 for CXCR4-tropic HIV-1 NL4-3 infected in human PHA-stimulated PBMC
[20] = Selectivity index, ratio of CC50 for human PHA-stimulated PBMCs to IC50 for CCR5 tropic HIV1 BaL infected in human PHA-stimulated PBMC
[21] = system: Human immunodeficiency virus 1; assay: Antiviral activity against tenofovir-resistant CXCR4-tropic HIV-1 NL4-3 harboring reverse transcriptase K65R mutant infected in human MT4 cells assessed as inhibition of viral replication inhibition of virus-induced cytopathic effect after 6 days by XTT dye based assay; type: functional, cell-based; conditions: Human immunodeficiency virus 1, NL4-3, MT4, 144 h
How it was run: (§5)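 MT-4 cells, 1 × 10^4 per well, given compound dilutions and wild-type NL4-3 or K65R NL4-3. Virus titred to give 85–95% cell killing at day 6. Incubated 6 days at 37 °C, 5% CO2. Viability read by XTT at 450/650 nm. EC50 from CPE reduction and toxicity from uninfected drug wells, by four-parameter fit. Fold change is K65R EC50 over wild-type EC50.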

[22] = system: Human immunodeficiency virus 1; assay: Selectivity ratio of EC50 for tenofovir-resistant CXCR4-tropic HIV-1 NL4-3 harboring reverse transcriptase K65R mutant infected in human MT4 cells to EC50 for CXCR4-tropic HIV-1 NL4-3 infected in human MT4 cells; type: functional; how it was run: as §5
[23] = Cytotoxicity against human MT4 cells assessed as reduction in cell viability after 6 days by XTT tetrazolium dye-based assay; how it was run: as §5
[24] = Cytotoxic activity against HEL cells assessed as reduction in cell proliferation after 3 days by coulter counting method; type: cell-based; conditions: human
How it was run: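 HEL cells seeded at 5 × 10^3/well, grown 24 h, then given compound for 3 days at 37 °C. Cell number counted by Coulter counter. CC50 is 50% reduction of proliferation relative to untreated controls, read from graphic plots.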

[25] = Half life in human plasma at 1 uM by HPLC-MS/MS method; type: ADME, cell-free
How it was run: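 Human plasma preincubated 10 min with pH 7.4 phosphate buffer at 37 °C. Compound added at final 1 μM and sampled at 0, 0.5, 1, 1.5 and 2 h into acetonitrile. Centrifuged and analysed by HPLC-MS/MS. t1/2 is the mean of two experiments.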

[26] = Half life in human liver microsomes at 0.1 uM in presence of NADPH by HPLC-MS/MS method; type: ADME, microsome
How it was run: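 Pooled human liver microsomes preincubated 10 min at 37 °C with an NADPH-regenerating system (1 mM NADP, 5 mM G6P, G6PDH) in pH 7.4 phosphate with 3 mM MgCl2 and 1 mM EDTA. Compound added at final 0.1 μM and sampled at 0–60 min into acetonitrile/methanol. Analysed by HPLC-MS/MS, mean of two experiments.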

[27] = Selectivity index, ratio of CC50 for human HEL cells to EC50 for HCMV AD-169 strain; how it was run: as §3
[28] = Selectivity index, ratio of CC50 for human HEL cells to EC50 for HCMV Davis strain; how it was run: as §3
[29] = system: Human immunodeficiency virus 1; assay: Antiviral activity against CXCR4-tropic HIV-1 NL4-3 infected in human MT4 cells assessed as inhibition of virus-induced cytopathic effect after 6 days by XTT dye based assay; type: functional, cell-based; conditions: Human immunodeficiency virus 1, NL4-3, MT4, 144 h; how it was run: as §5
[30] = system: Human immunodeficiency virus 1; assay: Antiviral activity against HIV-1 infected in human MT4 cells measured on day 5 post-infection by trypan blue dye staining-based method; type: functional, cell-based; conditions: Human immunodeficiency virus 1, MT4, 120 h
[31] = system: Human immunodeficiency virus 2; assay: Antiviral activity against HIV-2 infected in human MT4 cells measured on day 5 post-infection by trypan blue dye staining-based method; type: functional, cell-based; conditions: Human immunodeficiency virus 2, MT4, 120 h
[32] = system: Hepatitis B virus; assay: Antiviral activity against HBV infected in human HepG2(2.2.15) cells assessed as decrease in extracellular HBV DNA levels after 12 days by dot blot analysis; type: functional, cell-based; conditions: HepG2 2.2.15, 288 h

Row | SMILES | EC50 [1] [µM] | EC50 [2] [µM] | CC50 [3] [µM] | selectivity ratio [4] | selectivity ratio [5] | EC50 [6] [µM] | EC90 [6] [µM] | CC50 [7] [µM] | Ratio CC50/EC50 [8] | EC50 [9] [µM] | EC50 [10] [µM] | EC50 [11] [µM] | EC50 [12] [µM] | MCC at 72 h [13] [µM] | IC50 [16] [µM] | IC50 [17] [µM] | CC50 [18] [µM] | Ratio CC50/IC50 [19] | Ratio CC50/IC50 [20] | also measured
1 | CCCCCOC(=O)C[C@H](NP(=O)(CO[C@H](CF)Cn1cc(C)c(=O)[nH]c1=O)Oc1ccccc1)C(=O)OCCCCC (stereo partly specified) | > 43.4 | > 43.4 | 43.4 | < 1 | < 1 | 42.4 | > 100 | 33.5 | <1 | > 31.9 | > 31.9 | 19.7 | 23.1 | 159 | – | – | – | – | – | Stability [14]: Unstable; Stability [15]: Unstable
2 | CCCCCOC(=O)C[C@H](NP(=O)(CO[C@@H](CF)Cn1cnc2c(=O)[nH]c(N)nc21)Oc1ccccc1)C(=O)OCCCCC (stereo partly specified) | 0.073 | 0.06 | > 100 | > 1370 | > 1670 | 0.02 | 0.62 | > 100 | >5000 | 4.43 | 1.98 | 0.89 | 0.11 | 153 | 0.02 | 0.17 | 9.31 | 466 | 55 | EC50 [21]: 0.08 µM; Ratio EC50 [22]: 8; CC50 at 144 h [23]: > 1 µM; CC50 at 72 h [24]: 10.2 µM; half-life at 1 µM [25]: 73 min; half-life at 0.1 µM [26]: 2 min; Ratio CC50/EC50 [27]: <10; Ratio CC50/EC50 [28]: <10; EC50 [29]: 0.01 µM
3 | Nc1ncnc2c1ncn2C[C@@H](CF)OCP(=O)(O)O | 5.95 | 6.47 | > 100 | > 17 | > 15 | > 1.65 | > 100 | > 100 | >61 | > 328 | > 328 | 98 | 131 | > 328 | 1.19 | 3.73 | > 100 | 84 | 27 | EC50 [30]: 8 µM; EC50 [31]: 8 µM; EC50 [32]: 1.2 µM
